Measurements reported in ChEMBL document CHEMBL3352671, “Inhibitory and mechanistic investigations of oxo-lipids with human lipoxygenase isozymes” (Bioorg Med Chem, 2014).
Active and inactive are the calls of the source. The calls are words filed in the database; no cut-off is given here.

Assays:
[1] = target: T1, Polyunsaturated fatty acid 5-lipoxygenase (Homo sapiens, UniProt P09917); assay: Inhibition of human leukocyte 5-lipoxygenase by UV-visible spectrophotometry
T1 sequence (P09917 whole entry): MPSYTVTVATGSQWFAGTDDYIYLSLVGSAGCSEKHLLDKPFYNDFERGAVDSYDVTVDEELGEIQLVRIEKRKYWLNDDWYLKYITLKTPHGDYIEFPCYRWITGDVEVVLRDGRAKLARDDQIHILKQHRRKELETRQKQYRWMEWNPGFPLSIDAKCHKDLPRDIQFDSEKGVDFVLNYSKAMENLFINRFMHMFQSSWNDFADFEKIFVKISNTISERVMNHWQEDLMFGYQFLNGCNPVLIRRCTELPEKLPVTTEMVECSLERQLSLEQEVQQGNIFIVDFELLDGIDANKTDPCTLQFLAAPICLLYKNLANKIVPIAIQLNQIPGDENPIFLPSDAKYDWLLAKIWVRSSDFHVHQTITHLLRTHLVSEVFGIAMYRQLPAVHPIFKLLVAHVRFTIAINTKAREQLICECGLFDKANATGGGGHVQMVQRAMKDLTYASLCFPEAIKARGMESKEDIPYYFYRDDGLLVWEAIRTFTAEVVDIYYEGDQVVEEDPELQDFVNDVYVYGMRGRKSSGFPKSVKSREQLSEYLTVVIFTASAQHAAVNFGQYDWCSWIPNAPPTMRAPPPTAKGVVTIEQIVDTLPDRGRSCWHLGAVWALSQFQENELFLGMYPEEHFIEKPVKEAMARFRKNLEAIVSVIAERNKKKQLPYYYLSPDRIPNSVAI

[2] = target: T2, Polyunsaturated fatty acid lipoxygenase ALOX12 (Homo sapiens, UniProt P18054); assay: Inhibition of human platelet 12-lipoxygenase by UV-visible spectrophotometry
T2 sequence (P18054 whole entry): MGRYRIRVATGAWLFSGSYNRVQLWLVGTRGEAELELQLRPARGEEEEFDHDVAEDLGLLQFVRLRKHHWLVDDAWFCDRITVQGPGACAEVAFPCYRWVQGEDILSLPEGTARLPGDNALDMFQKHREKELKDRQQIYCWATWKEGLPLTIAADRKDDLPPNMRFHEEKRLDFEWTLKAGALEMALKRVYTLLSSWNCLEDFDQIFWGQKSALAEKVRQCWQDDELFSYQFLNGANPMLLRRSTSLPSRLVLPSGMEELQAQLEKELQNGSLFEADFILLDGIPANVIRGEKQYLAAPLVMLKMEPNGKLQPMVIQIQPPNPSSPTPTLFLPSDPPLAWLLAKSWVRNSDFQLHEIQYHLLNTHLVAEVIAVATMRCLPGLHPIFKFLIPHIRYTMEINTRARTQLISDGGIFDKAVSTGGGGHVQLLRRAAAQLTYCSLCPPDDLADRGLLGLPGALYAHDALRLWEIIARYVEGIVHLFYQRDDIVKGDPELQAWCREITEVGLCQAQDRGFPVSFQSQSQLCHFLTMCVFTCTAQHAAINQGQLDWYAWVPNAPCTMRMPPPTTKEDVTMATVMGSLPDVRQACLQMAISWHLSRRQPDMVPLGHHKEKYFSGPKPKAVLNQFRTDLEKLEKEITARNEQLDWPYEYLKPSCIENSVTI
Method in brief: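 h12-LOX (~100 nM total protein) in 25 mM HEPES pH 8.0, 0.01% Triton X-100, 10 μM AA, run as stirred 2 mL reactions at 23°C. Diene formation was read at 234 nm.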

[3] = target: T3, Polyunsaturated fatty acid lipoxygenase ALOX15 (Homo sapiens, UniProt P16050); assay: Inhibition of human reticulocyte 15-lipoxygenase-1 by UV-visible spectrophotometry
T3 sequence (P16050 whole entry): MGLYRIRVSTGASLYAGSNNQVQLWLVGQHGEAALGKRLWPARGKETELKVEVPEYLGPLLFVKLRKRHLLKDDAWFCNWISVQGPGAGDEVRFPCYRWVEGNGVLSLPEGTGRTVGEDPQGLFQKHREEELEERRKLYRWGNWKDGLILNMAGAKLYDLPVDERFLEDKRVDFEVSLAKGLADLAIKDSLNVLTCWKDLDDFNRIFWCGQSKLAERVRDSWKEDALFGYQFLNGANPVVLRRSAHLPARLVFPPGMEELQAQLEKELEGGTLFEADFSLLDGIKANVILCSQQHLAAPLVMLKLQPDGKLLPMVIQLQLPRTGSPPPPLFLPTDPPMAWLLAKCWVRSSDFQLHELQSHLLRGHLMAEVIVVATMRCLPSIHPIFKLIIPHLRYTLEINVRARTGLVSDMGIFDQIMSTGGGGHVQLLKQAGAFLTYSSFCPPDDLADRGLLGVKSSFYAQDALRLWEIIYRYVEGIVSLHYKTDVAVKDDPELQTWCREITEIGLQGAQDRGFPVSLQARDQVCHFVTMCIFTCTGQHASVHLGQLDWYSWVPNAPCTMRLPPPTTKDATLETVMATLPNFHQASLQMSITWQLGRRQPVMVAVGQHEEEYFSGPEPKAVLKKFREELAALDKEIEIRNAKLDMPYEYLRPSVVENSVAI
Method in brief: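 Purified h15-LOX-1 (~60 nM total protein) in stirred 2 mL reactions at 23°C, 25 mM HEPES pH 7.5, 0.01% Triton X-100, 10 μM AA. Rate followed as conjugated diene formation at 234 nm. IC50 from at least five inhibitor concentrations by hyperbolic saturation fit, triplicate. Weak inhibitors approximated from one-point screen at 25 μM (triplicate).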

[4] = target: T4, Polyunsaturated fatty acid lipoxygenase ALOX15B (Homo sapiens, UniProt O15296); assay: Inhibition of human reticulocyte 15-lipoxygenase-2 by UV-visible spectrophotometry; details: in the assay text read “epithelial” for “reticulocyte”
T4 sequence (O15296 whole entry): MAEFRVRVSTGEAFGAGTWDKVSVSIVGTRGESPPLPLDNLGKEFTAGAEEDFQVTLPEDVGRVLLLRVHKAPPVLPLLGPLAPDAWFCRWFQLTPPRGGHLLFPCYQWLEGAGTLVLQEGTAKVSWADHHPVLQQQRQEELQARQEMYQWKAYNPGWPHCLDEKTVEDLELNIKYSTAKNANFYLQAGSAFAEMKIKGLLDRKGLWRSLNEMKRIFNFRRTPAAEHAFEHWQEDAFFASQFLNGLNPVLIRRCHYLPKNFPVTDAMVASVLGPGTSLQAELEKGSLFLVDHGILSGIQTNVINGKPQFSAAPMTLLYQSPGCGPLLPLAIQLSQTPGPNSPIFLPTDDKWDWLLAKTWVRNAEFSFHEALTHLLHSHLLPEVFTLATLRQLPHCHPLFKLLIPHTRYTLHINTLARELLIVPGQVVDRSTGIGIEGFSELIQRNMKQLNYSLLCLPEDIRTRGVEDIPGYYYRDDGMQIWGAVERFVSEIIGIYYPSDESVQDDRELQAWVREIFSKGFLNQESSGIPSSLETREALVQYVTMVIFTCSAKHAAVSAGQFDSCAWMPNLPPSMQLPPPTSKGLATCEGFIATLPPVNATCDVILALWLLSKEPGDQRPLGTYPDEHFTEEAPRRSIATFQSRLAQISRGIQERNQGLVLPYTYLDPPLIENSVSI
Method in brief: (§1)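 Enzyme was h15-LOX-2 (~200 nM) or rabbit 15-LOX (~50 nM), in 25 mM HEPES pH 7.5, 0.01% Triton X-100, 10 μM AA, stirred 2 mL at 23°C. Product was monitored at 234 nm.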

[5] = target: T5, Polyunsaturated fatty acid lipoxygenase ALOX15 (Oryctolagus cuniculus, UniProt P12530); assay: Inhibition of rabbit reticulocyte 15-LOX by UV-visible spectrophotometry; method in brief: as §1
T5 sequence (P12530 whole entry): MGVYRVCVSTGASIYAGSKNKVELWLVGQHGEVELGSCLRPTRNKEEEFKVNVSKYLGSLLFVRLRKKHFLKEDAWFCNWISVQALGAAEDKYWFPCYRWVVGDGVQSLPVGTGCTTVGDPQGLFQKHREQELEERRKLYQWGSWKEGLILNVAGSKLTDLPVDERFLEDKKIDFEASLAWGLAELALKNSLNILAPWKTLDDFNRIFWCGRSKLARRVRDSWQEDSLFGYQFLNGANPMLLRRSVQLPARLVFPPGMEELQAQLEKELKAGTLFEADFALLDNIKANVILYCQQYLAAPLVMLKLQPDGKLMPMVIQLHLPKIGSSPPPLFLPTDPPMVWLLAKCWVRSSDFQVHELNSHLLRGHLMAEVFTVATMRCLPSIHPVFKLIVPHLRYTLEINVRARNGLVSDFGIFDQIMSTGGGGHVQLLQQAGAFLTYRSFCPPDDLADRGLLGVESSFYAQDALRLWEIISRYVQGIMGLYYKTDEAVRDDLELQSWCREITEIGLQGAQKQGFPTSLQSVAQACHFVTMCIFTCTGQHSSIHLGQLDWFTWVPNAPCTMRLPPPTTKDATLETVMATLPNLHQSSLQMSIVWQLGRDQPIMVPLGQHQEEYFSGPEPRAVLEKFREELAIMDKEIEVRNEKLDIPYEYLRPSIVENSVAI

[6] = Inhibition of soybean 15-lipoxygenase-1 by UV-visible spectrophotometry; design: species or system Glycine max
Method in brief: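 Soybean 15-LOX-1 (~2 nM) was assayed in 100 mM borate pH 9.2, 0.01% Triton X-100, 10 μM AA, stirred 2 mL at 23°C. Conjugated diene was read at 234 nm.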

Glycine max = assay: Irreversible inhibition of soybean 15-lipoxygenase-1
Method in brief: (§2)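 Time-dependent inactivation: h15-LOX-1 or s15-LOX-1 was incubated on ice with neat oxo-lipid oil (no solvent) at ≥5 concentrations for varied times. Residual activity was then measured under the UV 234 nm assay conditions for each enzyme and compared with an enzyme-only control. ka was taken as the slope of ln(% activity) versus time, and Ki and k2 from a replot of ka versus [I].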

[7] = target: T3, Polyunsaturated fatty acid lipoxygenase ALOX15; assay: Irreversible inhibition of human reticulocyte 15-lipoxygenase-1 by assessed as equilibrium inhibitor constant; method in brief: as §2
[8] = target: T6, Polyunsaturated fatty acid lipoxygenase ALOX12 (Homo sapiens) (UniProt P18054)
T6 sequence (whole entry): T2 sequence (P18054 whole entry)

[9] = target: T6, Polyunsaturated fatty acid lipoxygenase ALOX12 (Homo sapiens); remark: listed apart in the source

Row | Compound | IC50 [1] | IC50 [2] [µM] | IC50 [3] [µM] | IC50 [4] [µM] | IC50 [5] [µM] | IC50 [6] [µM] | IC50 ([1]; read-out: IC50) [µM] | inhibition (Glycine max) | Ki [7] [µM] | Kic [8] [µM] | Kiuc [9] [µM]
1 | CCCCC/C=C\C/C=C\C/C=C\C=C\C(=O)CCCC(=O)O [5-OXO-ETE] | Not Active | 15 | > 25 | > 100 | > 25 | > 100 |  |  |  |  | 
2 | CCCCCC(=O)/C=C/C=C\CCCCCCCC(=O)O |  | > 100 | > 100 | > 100 | > 100 | > 100 | > 100 | inactive |  |  | 
3 | CCCCC/C=C\CC(=O)/C=C/C=C\C/C=C\CCCC(=O)O |  | 8 | 3 | > 100 | > 50 | > 100 | > 50 |  | 36.8 |  | 
4 | CCCCCC(=O)/C=C/C=C\C/C=C\C/C=C\CCCC(=O)O |  | 1 | > 25 | > 100 | > 50 | > 100 | > 100 |  |  | 0.087 | 2.1
